Results as given in article PMC4326595 (Molecular cancer therapeutics, 2014).

Legend:
Assay in all cases: HDAC-Glo I/II luminescent assay
Type in all cases: biochemical
[1] = biological target: HDAC 2 (Homo sapiens, UniProt Q92769)
How it was run: (§1)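 Recombinant human enzymes: HDAC1 C-terminal GST, HDAC2/8/10 C-terminal His, HDAC6 N-terminal GST, HDAC3 as NCOR1 complex; each at a level in the lower linear titration range giving similar signal. Test compound, 15-point 3-fold dilutions (DMSO), pre-incubated with enzyme 20–30 min, room temperature; HDAC-Glo I/II detection reagent added, luminescence read after 20 min. Quadruplicate wells; IC50 values determined.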

[2] = biological target: T1, HDAC 8 (Homo sapiens, UniProt Q9BY41)
T1 sequence (Q9BY41 1-377): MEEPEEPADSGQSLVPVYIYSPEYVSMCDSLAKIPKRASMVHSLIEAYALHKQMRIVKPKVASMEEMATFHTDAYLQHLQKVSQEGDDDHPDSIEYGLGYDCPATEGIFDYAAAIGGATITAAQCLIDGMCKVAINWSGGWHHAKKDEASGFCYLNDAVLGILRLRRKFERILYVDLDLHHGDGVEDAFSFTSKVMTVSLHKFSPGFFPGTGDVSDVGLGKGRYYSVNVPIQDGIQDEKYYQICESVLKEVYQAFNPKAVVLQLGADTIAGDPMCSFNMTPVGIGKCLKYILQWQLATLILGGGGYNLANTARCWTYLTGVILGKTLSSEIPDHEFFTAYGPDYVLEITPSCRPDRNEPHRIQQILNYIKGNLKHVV
How it was run: as §1

[3] = biological target: HDAC 3/NCOR1 (Homo sapiens, UniProt O15379)
How it was run: as §1

[4] = biological target: T2, HDAC 6 (Homo sapiens, UniProt Q9UBN7)
T2 sequence (Q9UBN7 1-1215): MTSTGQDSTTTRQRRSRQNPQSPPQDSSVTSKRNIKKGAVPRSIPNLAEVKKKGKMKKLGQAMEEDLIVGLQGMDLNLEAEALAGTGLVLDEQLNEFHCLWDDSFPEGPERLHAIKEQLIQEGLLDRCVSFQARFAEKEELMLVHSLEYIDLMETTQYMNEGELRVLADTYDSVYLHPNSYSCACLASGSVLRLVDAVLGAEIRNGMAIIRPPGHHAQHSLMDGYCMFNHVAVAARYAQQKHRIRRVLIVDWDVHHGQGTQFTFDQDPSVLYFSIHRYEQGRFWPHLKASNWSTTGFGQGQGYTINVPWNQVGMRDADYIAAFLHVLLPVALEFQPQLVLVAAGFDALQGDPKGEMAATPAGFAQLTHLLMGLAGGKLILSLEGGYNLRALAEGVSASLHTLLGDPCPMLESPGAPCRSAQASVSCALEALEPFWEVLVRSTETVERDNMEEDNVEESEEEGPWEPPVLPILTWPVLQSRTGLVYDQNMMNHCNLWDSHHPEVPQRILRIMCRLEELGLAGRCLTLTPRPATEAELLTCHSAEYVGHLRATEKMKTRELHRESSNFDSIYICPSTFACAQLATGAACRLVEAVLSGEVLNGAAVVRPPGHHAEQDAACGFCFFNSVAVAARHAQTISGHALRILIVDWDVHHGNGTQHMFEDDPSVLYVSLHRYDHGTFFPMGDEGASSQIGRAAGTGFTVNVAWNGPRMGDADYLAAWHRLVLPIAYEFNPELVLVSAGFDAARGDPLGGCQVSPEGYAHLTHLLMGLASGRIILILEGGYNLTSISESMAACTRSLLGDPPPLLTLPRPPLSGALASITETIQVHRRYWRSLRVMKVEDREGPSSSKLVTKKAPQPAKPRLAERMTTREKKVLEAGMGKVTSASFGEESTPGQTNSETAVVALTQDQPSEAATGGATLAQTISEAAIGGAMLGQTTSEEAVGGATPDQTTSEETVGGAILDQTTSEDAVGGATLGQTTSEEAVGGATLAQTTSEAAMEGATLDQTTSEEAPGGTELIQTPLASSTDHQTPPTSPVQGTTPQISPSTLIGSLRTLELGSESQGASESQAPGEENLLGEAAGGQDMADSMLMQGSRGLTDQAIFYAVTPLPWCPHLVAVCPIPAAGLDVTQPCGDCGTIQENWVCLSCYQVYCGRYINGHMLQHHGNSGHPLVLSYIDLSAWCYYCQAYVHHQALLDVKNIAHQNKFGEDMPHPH
How it was run: as §1

[5] = biological target: T3, HDAC 10 (Homo sapiens, UniProt Q969S8)
T3 sequence (Q969S8 1-669): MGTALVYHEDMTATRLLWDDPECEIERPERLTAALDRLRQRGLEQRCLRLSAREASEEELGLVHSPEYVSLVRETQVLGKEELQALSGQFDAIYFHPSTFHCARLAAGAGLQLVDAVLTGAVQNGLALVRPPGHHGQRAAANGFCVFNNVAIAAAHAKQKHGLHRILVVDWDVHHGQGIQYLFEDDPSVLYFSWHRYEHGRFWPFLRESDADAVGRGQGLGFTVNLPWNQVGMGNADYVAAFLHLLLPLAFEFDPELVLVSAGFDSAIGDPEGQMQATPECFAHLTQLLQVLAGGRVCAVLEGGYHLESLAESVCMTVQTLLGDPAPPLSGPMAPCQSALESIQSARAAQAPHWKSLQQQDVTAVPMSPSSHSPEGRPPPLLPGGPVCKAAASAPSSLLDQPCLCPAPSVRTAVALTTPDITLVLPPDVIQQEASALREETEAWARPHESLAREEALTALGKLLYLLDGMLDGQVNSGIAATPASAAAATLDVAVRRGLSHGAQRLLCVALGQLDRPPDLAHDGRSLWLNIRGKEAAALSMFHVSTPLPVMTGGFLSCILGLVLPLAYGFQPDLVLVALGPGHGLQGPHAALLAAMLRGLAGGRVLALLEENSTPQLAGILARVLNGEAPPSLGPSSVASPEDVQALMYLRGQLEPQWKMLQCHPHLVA
How it was run: as §1

[6] = biological target: HDAC 1 (Homo sapiens, UniProt Q13547)
How it was run: as §1

Sequence of HDAC 2 (Q92769 whole entry): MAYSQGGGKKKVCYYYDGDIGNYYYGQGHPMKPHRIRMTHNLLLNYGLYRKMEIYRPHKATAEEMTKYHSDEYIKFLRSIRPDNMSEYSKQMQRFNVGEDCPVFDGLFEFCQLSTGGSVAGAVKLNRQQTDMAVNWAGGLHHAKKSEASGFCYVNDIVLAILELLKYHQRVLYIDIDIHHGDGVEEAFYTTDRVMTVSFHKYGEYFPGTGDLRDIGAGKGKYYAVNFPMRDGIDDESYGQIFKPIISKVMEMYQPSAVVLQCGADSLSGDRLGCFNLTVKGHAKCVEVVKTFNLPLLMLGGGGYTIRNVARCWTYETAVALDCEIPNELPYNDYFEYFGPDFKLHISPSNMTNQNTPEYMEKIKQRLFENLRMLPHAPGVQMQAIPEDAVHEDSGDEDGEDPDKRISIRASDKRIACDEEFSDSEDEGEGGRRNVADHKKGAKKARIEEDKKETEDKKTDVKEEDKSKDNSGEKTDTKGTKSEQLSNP
Sequence of HDAC 1 (Q13547 whole entry): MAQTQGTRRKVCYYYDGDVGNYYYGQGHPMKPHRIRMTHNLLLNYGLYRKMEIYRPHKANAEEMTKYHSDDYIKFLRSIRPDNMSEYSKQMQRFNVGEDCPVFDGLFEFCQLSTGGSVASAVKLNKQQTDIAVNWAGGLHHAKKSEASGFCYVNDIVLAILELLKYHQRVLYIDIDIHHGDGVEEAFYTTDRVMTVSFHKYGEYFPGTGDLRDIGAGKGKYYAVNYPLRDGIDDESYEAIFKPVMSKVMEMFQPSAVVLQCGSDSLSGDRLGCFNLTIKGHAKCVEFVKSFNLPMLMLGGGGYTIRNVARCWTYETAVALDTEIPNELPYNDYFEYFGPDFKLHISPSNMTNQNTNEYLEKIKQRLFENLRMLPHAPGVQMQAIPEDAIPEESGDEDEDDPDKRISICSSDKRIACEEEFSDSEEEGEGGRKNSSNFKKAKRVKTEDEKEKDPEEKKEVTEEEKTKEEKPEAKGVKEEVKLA
Sequence of HDAC 3/NCOR1 (O15379 whole entry): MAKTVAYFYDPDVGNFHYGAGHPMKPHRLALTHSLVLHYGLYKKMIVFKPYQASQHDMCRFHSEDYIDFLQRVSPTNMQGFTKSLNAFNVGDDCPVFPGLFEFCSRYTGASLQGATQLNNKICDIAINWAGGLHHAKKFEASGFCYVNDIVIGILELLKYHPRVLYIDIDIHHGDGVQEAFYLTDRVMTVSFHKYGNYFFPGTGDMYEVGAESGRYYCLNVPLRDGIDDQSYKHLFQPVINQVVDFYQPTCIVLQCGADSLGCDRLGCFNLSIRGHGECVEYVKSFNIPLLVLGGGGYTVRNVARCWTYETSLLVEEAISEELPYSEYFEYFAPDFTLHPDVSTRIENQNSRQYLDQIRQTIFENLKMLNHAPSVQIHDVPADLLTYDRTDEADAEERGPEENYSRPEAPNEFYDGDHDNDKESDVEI
Sequence of HDAC 3/NCOR1 (O75376 whole entry partner): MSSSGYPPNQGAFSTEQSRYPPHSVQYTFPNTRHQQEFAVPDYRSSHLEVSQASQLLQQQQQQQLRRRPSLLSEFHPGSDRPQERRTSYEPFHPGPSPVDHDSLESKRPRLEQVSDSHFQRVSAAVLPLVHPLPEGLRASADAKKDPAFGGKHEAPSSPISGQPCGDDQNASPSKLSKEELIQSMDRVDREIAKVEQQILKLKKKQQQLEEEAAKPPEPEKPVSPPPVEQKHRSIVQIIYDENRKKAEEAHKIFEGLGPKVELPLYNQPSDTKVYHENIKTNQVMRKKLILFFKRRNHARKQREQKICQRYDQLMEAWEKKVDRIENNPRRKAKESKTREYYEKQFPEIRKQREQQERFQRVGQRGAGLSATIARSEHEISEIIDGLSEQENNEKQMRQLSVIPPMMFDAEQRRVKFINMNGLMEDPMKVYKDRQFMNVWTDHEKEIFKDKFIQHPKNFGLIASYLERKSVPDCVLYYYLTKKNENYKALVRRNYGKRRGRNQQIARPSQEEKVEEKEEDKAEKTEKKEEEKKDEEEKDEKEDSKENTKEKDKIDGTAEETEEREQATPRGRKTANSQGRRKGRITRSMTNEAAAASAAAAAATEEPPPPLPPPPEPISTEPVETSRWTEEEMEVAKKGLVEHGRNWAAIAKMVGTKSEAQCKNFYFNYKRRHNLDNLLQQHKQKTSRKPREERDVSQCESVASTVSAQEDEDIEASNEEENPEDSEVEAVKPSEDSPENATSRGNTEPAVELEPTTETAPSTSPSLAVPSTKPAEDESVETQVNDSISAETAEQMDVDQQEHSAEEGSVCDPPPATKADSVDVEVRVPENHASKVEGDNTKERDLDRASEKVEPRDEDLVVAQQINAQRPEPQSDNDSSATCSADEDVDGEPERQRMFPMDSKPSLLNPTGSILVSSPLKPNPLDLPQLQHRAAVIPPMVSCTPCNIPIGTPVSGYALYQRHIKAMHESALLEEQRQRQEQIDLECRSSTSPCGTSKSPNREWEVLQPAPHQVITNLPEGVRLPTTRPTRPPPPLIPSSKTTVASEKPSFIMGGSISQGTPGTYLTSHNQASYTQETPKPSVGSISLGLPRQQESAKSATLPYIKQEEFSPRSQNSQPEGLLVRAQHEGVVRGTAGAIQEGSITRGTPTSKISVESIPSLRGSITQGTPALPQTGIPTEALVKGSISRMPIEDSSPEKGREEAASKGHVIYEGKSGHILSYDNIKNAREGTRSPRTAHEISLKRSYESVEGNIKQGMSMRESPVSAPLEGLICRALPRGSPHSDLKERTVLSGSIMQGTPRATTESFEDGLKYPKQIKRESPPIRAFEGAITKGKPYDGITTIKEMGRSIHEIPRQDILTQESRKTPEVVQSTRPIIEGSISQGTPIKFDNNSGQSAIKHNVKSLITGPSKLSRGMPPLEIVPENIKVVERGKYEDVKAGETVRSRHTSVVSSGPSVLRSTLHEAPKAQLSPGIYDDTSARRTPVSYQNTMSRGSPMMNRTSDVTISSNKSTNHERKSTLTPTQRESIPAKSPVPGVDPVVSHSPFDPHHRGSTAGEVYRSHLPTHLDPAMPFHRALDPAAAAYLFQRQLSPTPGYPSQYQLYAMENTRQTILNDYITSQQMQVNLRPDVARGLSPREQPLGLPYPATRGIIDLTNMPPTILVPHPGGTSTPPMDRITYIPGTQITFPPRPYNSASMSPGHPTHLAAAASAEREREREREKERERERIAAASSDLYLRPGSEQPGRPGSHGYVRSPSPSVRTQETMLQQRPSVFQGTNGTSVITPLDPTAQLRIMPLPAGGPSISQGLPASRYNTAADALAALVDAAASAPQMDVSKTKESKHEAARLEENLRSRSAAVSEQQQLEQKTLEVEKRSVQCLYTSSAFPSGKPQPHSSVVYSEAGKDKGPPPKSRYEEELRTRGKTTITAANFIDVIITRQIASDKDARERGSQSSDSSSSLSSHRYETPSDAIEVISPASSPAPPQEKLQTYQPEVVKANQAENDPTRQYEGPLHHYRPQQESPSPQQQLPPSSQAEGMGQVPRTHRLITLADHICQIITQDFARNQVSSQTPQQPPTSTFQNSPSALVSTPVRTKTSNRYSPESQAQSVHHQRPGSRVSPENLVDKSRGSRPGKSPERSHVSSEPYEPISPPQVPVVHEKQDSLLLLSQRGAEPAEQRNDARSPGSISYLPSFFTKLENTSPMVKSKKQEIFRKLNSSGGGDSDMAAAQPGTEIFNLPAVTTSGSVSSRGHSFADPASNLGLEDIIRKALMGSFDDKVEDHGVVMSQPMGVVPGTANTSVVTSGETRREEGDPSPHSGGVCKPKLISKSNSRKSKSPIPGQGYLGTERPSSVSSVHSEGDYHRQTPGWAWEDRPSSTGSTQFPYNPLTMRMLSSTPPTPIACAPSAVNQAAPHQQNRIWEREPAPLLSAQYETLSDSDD

With `COc1ccc(C=NNC(=O)CCCCCCC(=O)NO)cc1` [AB3] the IC50 [1] was 3.12 nM, the IC50 [2] was 60.3 nM and the IC50 [3] was 1.82 nM. For the same compound, the IC50 [4] was 35.8 nM, the IC50 [5] was 11.1 nM and the IC50 [6] was 2.28 nM.
